Columns and labels:
[1] = tested on: NIH3T3; test: Cytotoxic effect on 3T3 cells; format: functional, cell-based; settings: Mus musculus
How it was run: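 3T3 parental fibroblasts, 2 × 10^4 cells in DMEM with 10% fetal calf serum; compounds dissolved or suspended in DMF or DMSO, final solvent ≤0.5% v/v. Value is the mean of two determinations.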

[2] = tested on: ANN-1; test: Cytotoxic effect on v-abl transformed murine ANN-1 cells; format: functional, cell-based; settings: Mus musculus
How it was run: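 Abelson virus-transformed ANN-1 murine fibroblasts expressing the gag-abl tyrosine kinase, 2 × 10^4 cells in DMEM with 10% fetal calf serum; compounds in DMF or DMSO, final solvent ≤0.5% v/v. Value is the mean of two determinations.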

[3] = tested on: MCF7; test: Cytotoxic effect on MCF-7 human breast carcinoma cells; format: functional, cell-based
[4] = tested on: WiDr; test: Cytotoxic effect on WiDr human colon cells; format: functional, cell-based
[5] = tested on: HFF; test: Inhibition of PDGF-induced mitogenesis in human foreskin fibroblasts; format: functional, cell-based
[6] = tested on: HFF; test: (§1) Inhibition of EGF-induced mitogenesis in human foreskin fibroblasts; format: functional, cell-based
[7] = tested on: HFF; test: as §1; format: functional, cell-based; remark: listed apart in the source
[8] = biological target: Epidermal growth factor receptor (Homo sapiens) (UniProt P00533); settings: A-431, 150 uM
Epidermal growth factor receptor (Homo sapiens), sequence (P00533 whole entry): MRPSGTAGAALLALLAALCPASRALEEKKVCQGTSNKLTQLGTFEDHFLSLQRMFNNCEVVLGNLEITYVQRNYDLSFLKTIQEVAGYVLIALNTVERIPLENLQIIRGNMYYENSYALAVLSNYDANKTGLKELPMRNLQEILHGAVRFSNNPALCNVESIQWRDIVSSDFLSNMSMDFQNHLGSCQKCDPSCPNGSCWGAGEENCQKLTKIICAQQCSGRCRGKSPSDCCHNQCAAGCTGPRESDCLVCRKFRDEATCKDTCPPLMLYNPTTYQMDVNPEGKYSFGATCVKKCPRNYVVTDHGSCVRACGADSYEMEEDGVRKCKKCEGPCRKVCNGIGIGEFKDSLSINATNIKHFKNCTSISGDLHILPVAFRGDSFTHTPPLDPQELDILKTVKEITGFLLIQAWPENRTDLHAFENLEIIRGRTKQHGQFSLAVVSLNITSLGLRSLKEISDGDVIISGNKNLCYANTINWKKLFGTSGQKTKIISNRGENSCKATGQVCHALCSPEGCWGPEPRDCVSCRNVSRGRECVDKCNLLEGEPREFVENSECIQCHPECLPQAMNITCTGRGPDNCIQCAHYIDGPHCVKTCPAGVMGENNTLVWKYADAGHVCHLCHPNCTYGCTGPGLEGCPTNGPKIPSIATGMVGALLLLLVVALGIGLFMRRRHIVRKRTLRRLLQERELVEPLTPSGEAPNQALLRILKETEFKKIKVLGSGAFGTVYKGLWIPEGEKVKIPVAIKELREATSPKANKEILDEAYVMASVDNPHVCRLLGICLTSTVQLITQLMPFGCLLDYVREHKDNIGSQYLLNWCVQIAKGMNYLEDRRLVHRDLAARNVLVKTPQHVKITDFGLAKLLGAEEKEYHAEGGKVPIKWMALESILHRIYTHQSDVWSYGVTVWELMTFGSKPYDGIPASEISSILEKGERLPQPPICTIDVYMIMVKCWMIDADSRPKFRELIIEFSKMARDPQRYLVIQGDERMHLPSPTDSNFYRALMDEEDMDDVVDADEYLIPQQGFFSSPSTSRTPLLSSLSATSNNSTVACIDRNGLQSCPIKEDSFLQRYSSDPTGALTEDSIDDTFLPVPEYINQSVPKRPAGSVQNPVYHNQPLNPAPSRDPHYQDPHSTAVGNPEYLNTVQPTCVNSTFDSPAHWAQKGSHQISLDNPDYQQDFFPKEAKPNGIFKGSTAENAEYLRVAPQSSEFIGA

| Compound | IC50 [1] [µM] | IC50 [2] [µM] | IC50 [3] [µM] | IC50 [4] [µM] | IC50 [5] [µM] | IC50 [6] [µM] | IC50 [7] [µM] | inhibition [8] [%] |
| --- | --- | --- | --- | --- | --- | --- | --- | --- |
| Oc1ccc(-c2nc3cc(O)ccc3s2)cc1 | 25 | 25.5 | 41.4 | 62.2 | – | – | – | – |
| O=c1c(O)c(-c2ccc(O)c(O)c2)oc2cc(O)cc(O)c12 [QUERCETIN] | 39.5 | 32.5 | 24 | 40.2 | 100 | – | – | – |
| Oc1ccc(-c2nc3c(O)cc(O)cc3s2)cc1 | 20 | 21.5 | 33.3 | 31.2 | 20 | 7 | 16 | – |
| CC/C(=C(/CC)c1ccc(O)cc1)c1ccc(O)cc1 [DIETHYLSTILBESTROL] | 2.5 | 3 | 5 | – | – | – | – | – |
| Oc1cccc(-c2nc3ccc(O)cc3s2)c1 | 30.5 | 17 | 2.7 | 18.3 | – | – | – | – |
| Oc1ccc(-c2nc3cc(O)c(O)cc3s2)cc1O | 56.5 | 32 | 5.1 | 34.2 | – | – | – | 38 |
| Oc1ccc(-c2nc3ccccc3s2)cc1 | 71.5 | 77 | 27 | 68.7 | – | – | – | – |
| O=c1c(-c2ccc(O)cc2)coc2cc(O)cc(O)c12 [GENISTEIN] | 24 | 8 | 15.1 | 27.7 | – | – | – | – |
| Oc1ccc(-c2nc3cc(O)c(O)cc3s2)cc1 | 13.5 | 9 | 8.4 | 24.7 | – | – | – | – |
| Oc1cc(O)c2nc(-c3ccc(O)c(O)c3)sc2c1 | 47 | 58.5 | 41.3 | 47.7 | 68 | 7 | 9 | – |
| Oc1ccc(-c2nc3ccc(O)cc3s2)cc1 | 11 | 13.5 | 25 | 67.2 | 14 | 13 | 6.5 | 42 |
| Oc1ccc2nc(-c3ccc(O)c(O)c3)sc2c1 | 6 | 5.5 | 17.6 | 23 | – | – | – | – |
| Oc1ccc2nc(-c3ccccc3)sc2c1 | 79.5 | 71 | 27.3 | 45.2 | – | – | – | – |

— ChEMBL document CHEMBL1127530 (J Med Chem, 1994)
